Data reported in ChEMBL document CHEMBL1122033, “Chemistry and hypoglycemic activity of N-[[(Dialkylamino)alkoxy]phenyl]benzamidines” (J Med Chem, 1982).

Legend:
[1] = test system: Rattus norvegicus; experiment: Blood sugar lowering (hypoglycemic activity) in the glucose-primed rat at a dose of 100 mg/kg; Decrease in blood sugar level.; assay type: functional
Outline: (§1)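 Male Sprague–Dawley rats, 140–150 g, groups of six, fasted 16 h. Each rat got 100 mg glucose s.c. in 0.5 mL isotonic NaCl, then the test agent at once orally as an aqueous carboxymethylcellulose suspension (0.5 mL); controls got vehicle. At 2 h, under light ether, blood was taken by cardiac puncture. Glucose was read by Autoanalyzer (Hoffman method). Values are percent difference from vehicle controls.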

[2] = Dose that produces lethality in 50% (LD50) of male and female carworth farms CF-1 strain mice weighing 16-25 g oral (po) route of administration; assay type: ADME, organism-based; conditions: both, CF-1, mouse, in vivo
Outline: (§2)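 Four mice per dose level. Drug dissolved in distilled water and suspended in 0.5% carboxymethylcellulose or 0.5% gelatin, with pH adjusted by 1 N HCl or 1 N NaOH where the drug tolerated it. Doses logarithmically spaced, given orally or intraperitoneally. Mice observed 7 days after dosing. LD50 derived by the Bliss method, expressed in mg/kg.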

[3] = Lethality in 50% (LD50) of male and female CF-1 strain mice weighing 16-25g, intraperitoneal administration; assay type: ADME, organism-based; conditions: both, CF-1, mouse, in vivo, ip; outline: as §2
[4] = test system: Rattus norvegicus; experiment: Compound was evaluated for the blood sugar lowering (hypoglycemic activity) in the glucose-primed rat at a dose of 100 mg/kg; Increase in blood sugar level; assay type: functional; outline: as §1
[5] = test system: Cavia porcellus; experiment: Evaluated in normal, fasted guinea pig for the percentage reduction in blood glucose level after 5 hr as compared to pretreatment blood glucose values at a dose of 25 mg of free base / kg body weight administered orally; assay type: functional
Outline: (§3)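 Male and female Hartley guinea pigs, 450–500 g, were food-deprived (water allowed) 18 h and split by sex into groups of four. A zero-time blood sample was taken by cardiac puncture, then drug was given, and blood was drawn again 5 h later. Percent reduction in blood glucose is relative to pretreatment values.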

[6] = test system: Rattus norvegicus; experiment: Evaluated in glucose-primed, fasted rat for the percentage reduction in blood glucose level after 2 hr as compared to control groups at a dose of 100 mg of free base / kg body weight administered orally; assay type: functional; outline: as §1
[7] = test system: Rattus norvegicus; experiment: Evaluated in alloxanized, diabetic rat for the percentage reduction in blood glucose level after 5 hr as compared to pretreatment blood glucose values at a dose of 100 mg of free base / kg body weight administered orally; assay type: functional
Outline: (§4)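 Three days later, rats positive for urine glucose (reagent strip) formed groups of six. Tail-vein blood was taken before oral dosing and again at 5 h. Percent reduction is versus pretreatment glucose.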

[8] = test system: Monkey; experiment: Evaluated in normal, fasted monkey for the percentage reduction in blood glucose level after 5 hr as compared to pretreatment blood glucose values at a dose of 10 mg of free base / kg body weight administered orally; assay type: functional, Cercopithecidae
Outline: (§5)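 Male and female rhesus monkeys (2–3 kg) were food-deprived, with water, for 18 h. Pretreatment blood was taken from the popliteal vein. Dosing was oral by stomach tube, with repeat sampling 5 h post-dose. Results are percent reduction in blood glucose relative to pretreatment values.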

[9] = test system: Rattus norvegicus; experiment: Evaluated in alloxanized, diabetic rat for the percentage reduction in blood glucose level as compared to pretreatment blood glucose values at a dose of 200 mg of free base / kg body weight administered orally.; assay type: functional; outline: as §4
[10] = test system: Monkey; experiment: Evaluated in normal, fasted monkey for the percentage reduction in blood glucose level as compared to pretreatment blood glucose values at a dose of 150 mg of free base / kg body weight administered orally; assay type: functional, Cercopithecidae; outline: as §5
[11] = Lethal dose required to produce 50% lethality in male and female carworth farms CF-1 strain mice weighing 16-25 g administered intraperitoneally; conditions: both, CF-1, rat, in vivo, ip
[12] = test system: Rattus norvegicus; experiment: Evaluated in glucose-primed, fasted rat for the percentage reduction in blood glucose level after 2 h as compared to control groups at a dose of 25 mg of free base / kg body weight administered orally; assay type: functional; outline: as §1
[13] = test system: Rattus norvegicus; experiment: Evaluated in glucose-primed, fasted rat for the percentage reduction in blood glucose level after 2 hr as compared to control groups at a dose of 50 mg of free base / kg body weight administered orally; assay type: functional; outline: as §1
[14] = test system: Rattus norvegicus; experiment: Evaluated in alloxanized, diabetic rat for the percentage reduction in blood glucose level as compared to pretreatment blood glucose values at a dose of 100 mg of free base / kg body weight administered orally.; assay type: functional; outline: as §4
[15] = test system: Rattus norvegicus; experiment: Evaluated in glucose primed, adrenalectomized rat for the percentage reduction in blood glucose level as compared to pretreatment blood glucose values at a dose of 25 mg of free base / kg body weight administered orally
[16] = Lethal dose required to produce 50% lethality in male and female carworth farms CF-1 strain mice weighing 16-25 g administered orally; conditions: both, CF-1, in vivo, po
[17] = test system: Cavia porcellus; experiment: Evaluated in normal, fasted guinea pig for the percentage reduction in blood glucose level after 5 hr as compared to pretreatment blood glucose values at a dose of 100 mg of free base / kg body weight administered orally; assay type: functional; outline: as §3
[18] = test system: Rattus norvegicus; experiment: Compound was evaluated for the blood sugar lowering (hypoglycemic activity ) in the glucose-primed rat at a dose of 50 mg of base/kg; assay type: functional; outline: as §1
[19] = test system: Rattus norvegicus; experiment: Compound was evaluated for the blood sugar lowering (hypoglycemic activity) in the glucose-primed rat at a dose of 100 mg/kg; assay type: functional; outline: as §1

Structure (SMILES) | Change [1] [%] | LD50 [2] [mg/kg] | LD50 [3] [mg/kg] | other results
CC(C)N(CCSc1ccc(N/C(=N\c2ccccc2)c2ccccc2)cc1)C(C)C.Cl | 35.6 | 400 | 285 | –
CC(C)N(CCOc1ccccc1/N=C(/Nc1ccccc1)c1ccccc1)C(C)C.Cl | 18.3 | 840 | 253 | –
Br.c1ccc(/N=C(\Nc2ccc(OCCN3CCCCC3)cc2)c2ccccc2)cc1 | – | 467 | 142 | Change [4]: 5.2%
Br.c1ccc(/N=C(\Nc2ccc(OCCCN3CCCC3)cc2)c2ccccc2)cc1 | 23.5 | 543 | 125 | –
COc1ccc(N/C(=N/c2ccc(OCCCN(C(C)C)C(C)C)cc2)c2ccccc2)cc1.Cl | 34.1 | 450 | 108 | –
COc1ccc(/C(=N\c2ccc(OCCN(C(C)C)C(C)C)cc2)Nc2ccccc2)cc1.Cl | 18.5 | 475 | 140 | –
CCCCN(CCCC)CCOc1ccc(N/C(=N\c2ccccc2)c2ccccc2)cc1.Cl | 22.5 | 800 | 160 | –
N=C(N)NC(=N)NCCc1ccccc1 [PHENFORMIN] | – | – | – | Reduction [5]: 46%; Reduction [6]: 0%; Reduction [7]: 62%; Reduction [8]: 50%
CC(C)N(CCOc1ccc(N/C(=N\c2ccc(Cl)c(Cl)c2)c2ccccc2)cc1)C(C)C.Cl | 13.8 | 1000 | 400 | –
Br.CCN/C(=N/c1ccc(OCCN(C(C)C)C(C)C)cc1)c1ccccc1 | 6.8 | 687 | 100 | –
Br.CC(C)N(CCOc1ccc(N/C(=N\c2ccc(F)cc2)c2ccccc2)cc1)C(C)C | 26 | 630 | 143 | –
Br.COc1ccc(N/C(=N/c2ccc(OCCCN3CCCC3)cc2)c2ccc(C)cc2)cc1 | 12.6 | 400 | 43 | –
CC(C)N(CCOc1ccc(N/C(=N\c2ccc(Cl)cc2)c2ccccc2)cc1)C(C)C.Cl | 30.9 | – | – | Reduction [9]: 28.8%; Reduction [10]: 35%; LD50 [11]: 1000 mg/kg; Reduction [12]: 18.8%; Reduction [13]: 23.5%; Reduction [6]: 30.9%; Reduction [14]: 7.4%; Reduction [15]: 31.4%; LD50 [16]: 1000 mg/kg; Reduction [17]: 14%
CC(C)N(CCOc1ccc(N/C(=N\c2ccc(Cl)cc2)c2ccccc2)cc1)C(C)C | 31 | 1000 | 1000 | –
Br.CN(CCOc1ccc(N/C(=N\c2ccccc2)c2ccccc2)cc1)Cc1ccccc1 | 15.9 | 500 | 233 | –
Cl.c1ccc(/N=C(\Nc2ccc(SCCN3CCCC3)cc2)c2ccccc2)cc1 | 12.5 | 587 | 200 | –
COc1ccc(N/C(=N/c2ccc(OCCN(C(C)C)C(C)C)cc2)c2ccccc2)cc1.Cl | 33.5 | 687 | 160 | –
CC(C)N(CCCOc1ccc(N/C(=N\c2ccc(Cl)cc2)c2ccccc2)cc1)C(C)C.Cl | 18.3 | 1000 | 187 | –

Structure (SMILES) | Change [1] [%] | LD50 [2] [mg/kg] | LD50 [3] [mg/kg] | other results
CC(C)CN/C(=N/c1ccc(OCCN(C(C)C)C(C)C)cc1)c1ccccc1 | 22.8 | 360 | 80 | –
CC(C)N(CCOc1cccc(N/C(=N\c2ccccc2)c2ccccc2)c1)C(C)C.Cl | – | 240 | 107 | Change [18]: 28.1%
Br.COc1ccc(N/C(=N/c2ccc(OCCCN3CCCC3)cc2)c2ccccc2)cc1 | 25.7 | 400 | 108 | –
Cc1cccc(/N=C(\Nc2ccc(OCCN(C(C)C)C(C)C)cc2)c2ccccc2)c1C | 23.2 | 1000 | 360 | –
CN/C(=N/c1ccc(OCCN(C(C)C)C(C)C)cc1)c1ccccc1 | – | 500 | 112 | Change [4]: 13.1%
Br.CN(C)CCOc1ccc(N/C(=N\c2ccccc2)c2ccccc2)cc1 | – | 500 | 112 | Change [4]: 13.1%
CC(C)N(CCOc1ccc(N/C(=N\C2CCCCC2)c2ccccc2)cc1)C(C)C | 9.8 | 373 | 137 | –
CCN(CC)CCOc1ccc(N/C(=N\c2ccccc2)c2ccccc2)cc1.O=C(O)C(=O)O | 6.8 | 687 | 100 | –
CC(C)N(CCOc1ccc(N/C(=N\Cc2ccccc2)c2ccccc2)cc1)C(C)C.Cl | – | 450 | 187 | Change [19]: 0%
Br.c1ccc(/N=C(\Nc2ccc(OCCN3CCOCC3)cc2)c2ccccc2)cc1 | – | 715 | 400 | Change [19]: 0%
C=CC/N=C(\Nc1ccc(OCCN(C(C)C)C(C)C)cc1)c1ccccc1 | 15 | 653 | 125 | –
Br.c1ccc(CN(CCOc2ccc(N/C(=N\c3ccccc3)c3ccccc3)cc2)Cc2ccccc2)cc1 | – | – | – | Change [19]: 0%
CCCCNC(=N)NC(=N)N [BUFORMIN] | – | – | – | LD50 [11]: 140 mg/kg; Reduction [6]: 0%; LD50 [16]: 500 mg/kg
CN(CCOc1ccc(N/C(=N\c2ccccc2)c2ccccc2)cc1)c1ccccc1 | 10.3 | 1000 | 587 | –
CCCCN(CCCC)CCCOc1ccc(N/C(=N\c2ccccc2)c2ccccc2)cc1.Cl | 10.9 | 867 | 148 | –
COc1ccc(/C(=N\c2ccc(OCCN3CCCC3)cc2)Nc2ccccc2)cc1.Cl | 14 | – | – | –
Br.COc1ccc(N/C(=N/c2ccc(OCCN3CCCC3)cc2)c2ccccc2)cc1 | 35 | 900 | 148 | –
CC(C)N(CCOc1ccc(N/C(=N\c2ccccc2)c2ccc(Cl)cc2)cc1)C(C)C.Cl | 3.2 | 1000 | 400 | –
